Experimental data as given in ChEMBL document CHEMBL4823260, “From High-Throughput Screening to Target Validation: Benzo[d]isothiazoles as Potent and Selective Agonists of Human Transient Receptor Potential Cation Channel Subfamily M Member 5 Possessing In Vivo Gastrointestinal Prokinetic Activity in Rodents” (J Med Chem, 2021).

How the values were obtained:
[1] = molecular target: T1, Transient receptor potential cation channel subfamily M member 5 (Homo sapiens, UniProt Q9NZQ8); assay: Agonist activity at human TRPM5 expressed in CHO-K1 cells maintained at 80 mV final holding potential by syncroPatch assay; format: cell-based
T1 sequence (Q9NZQ8 whole entry): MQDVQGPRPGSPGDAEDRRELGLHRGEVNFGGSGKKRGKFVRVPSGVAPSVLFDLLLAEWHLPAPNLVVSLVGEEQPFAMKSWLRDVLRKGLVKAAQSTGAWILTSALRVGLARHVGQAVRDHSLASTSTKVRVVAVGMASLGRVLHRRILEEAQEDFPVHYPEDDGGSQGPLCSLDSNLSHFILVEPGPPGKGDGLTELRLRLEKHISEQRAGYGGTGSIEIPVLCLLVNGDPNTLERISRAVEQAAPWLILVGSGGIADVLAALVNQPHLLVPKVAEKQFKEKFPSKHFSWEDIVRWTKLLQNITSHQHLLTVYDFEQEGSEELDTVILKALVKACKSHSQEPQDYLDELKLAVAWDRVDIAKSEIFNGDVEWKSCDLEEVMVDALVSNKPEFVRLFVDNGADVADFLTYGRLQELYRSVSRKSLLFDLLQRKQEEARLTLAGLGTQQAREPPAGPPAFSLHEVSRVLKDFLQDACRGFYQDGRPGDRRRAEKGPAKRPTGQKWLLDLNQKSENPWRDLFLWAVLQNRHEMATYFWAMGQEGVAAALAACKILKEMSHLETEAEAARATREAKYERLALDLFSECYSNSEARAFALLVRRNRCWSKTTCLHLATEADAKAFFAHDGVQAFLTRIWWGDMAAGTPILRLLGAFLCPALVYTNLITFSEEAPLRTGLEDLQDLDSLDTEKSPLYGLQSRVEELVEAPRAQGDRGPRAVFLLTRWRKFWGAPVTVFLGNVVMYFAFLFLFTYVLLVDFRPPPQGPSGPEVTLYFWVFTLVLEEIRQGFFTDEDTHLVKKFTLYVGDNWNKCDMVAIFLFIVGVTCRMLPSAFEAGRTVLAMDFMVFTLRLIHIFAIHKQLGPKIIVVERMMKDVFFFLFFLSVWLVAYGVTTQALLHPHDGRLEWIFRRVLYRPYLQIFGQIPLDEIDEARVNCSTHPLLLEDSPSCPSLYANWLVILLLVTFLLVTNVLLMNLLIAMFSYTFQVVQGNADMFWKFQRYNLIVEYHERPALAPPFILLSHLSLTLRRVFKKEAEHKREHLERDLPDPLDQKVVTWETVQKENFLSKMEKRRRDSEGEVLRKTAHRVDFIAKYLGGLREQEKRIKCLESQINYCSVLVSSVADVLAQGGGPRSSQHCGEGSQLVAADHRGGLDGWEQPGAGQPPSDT
Outline: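 SyncroPatch 384 whole-cell recording at rt on CHO-K1 cells stably expressing human or mouse TRPM5. Intracellular solution had 2 mM Na-ATP and 5 μM free Ca2+. Cumulative doses 0.03–31.6 μM in 0.5% DMSO, 150 s each after 180 s vehicle. Current measured at the end of the +80 mV step, normalized to vehicle; pEC50 is the mean of ≥2 independent experiments.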

[2] = Intrinsic clearance in human liver microsomes assessed per mg protein incubated up to 30 mins in presence of NADPH by LC-MS/MS analysis; format: ADME, Microsome
[3] = Intrinsic clearance in mouse liver microsomes assessed per mg protein incubated up to 30 mins in presence of NADPH by LC-MS/MS analysis; format: ADME, Microsome

Row | SMILES | EC50 [1] [nM] | microsomal CLint [2] [µL/min/mg] | microsomal CLint [3] [µL/min/mg]
1 | Cn1c(Cl)cnc1CNc1cc2sncc2cc1Cl | 11.2 | – | –
2 | Cc1nnc(CNc2ccc3sncc3c2)s1 | 19100 | – | –
3 | Cn1c(Cl)cnc1CNc1ccc2cnsc2c1 | 295 | – | –
4 | Fc1cc(NCc2ncc(Cl)s2)cc2cnsc12 | 1380 | 202 | 612
5 | Cc1cc2cnsc2cc1NCc1ncc(Cl)n1C | 38 | – | –
6 | CN(Cc1ncc(Cl)n1C)c1cc2sncc2cc1Cl | 309 | – | –
7 | Cn1c(Cl)cnc1CNc1ccc2oncc2c1 | 3020 | – | –
8 | Cc1c(NCc2ncc(Cl)s2)ccc2sncc12 | 1740 | 178 | 508
9 | Cn1c(Cl)cnc1CNc1ccc2ocnc2c1 | 16200 | – | –
10 | Cn1c(Cl)cnc1CN1CC(CO)Cc2cccc(F)c21 (stereo unspecified) | 5010 | – | –
11 | Cn1c(CNc2ccc3sncc3c2)nc(Cl)c1Cl | > 31600 | – | –
12 | Fc1c(NCc2ncc(Cl)s2)ccc2sncc12 | 933 | 247 | 448
13 | Clc1cnc(CNc2cccc3cnsc23)s1 | 1450 | – | –
14 | Cn1c(Cl)ccc1CNc1ccc2sncc2c1 | > 31600 | – | –
15 | Clc1cnc(CNc2ccc3sncc3c2)[nH]1 | > 31600 | – | –
16 | O=C(Nc1ccc2sncc2c1)c1ncc(Cl)s1 | > 31600 | – | –
17 | Clc1cnc(CNc2cc3cnsc3cn2)s1 | 468 | 155 | 93

Row | SMILES | EC50 [1] [nM] | microsomal CLint [2] [µL/min/mg] | microsomal CLint [3] [µL/min/mg]
18 | Cc1cc2sncc2cc1N(C)Cc1ncc(Cl)s1 | 5250 | 562 | 748
19 | Clc1ccc(CNc2ccc3sncc3c2)s1 | 2750 | – | –
20 | CN(Cc1ncc(Cl)n1C)c1ccc2cnsc2c1 | 85.1 | – | –
21 | Clc1cnc(CNc2cc(Cl)c3sncc3c2)s1 | > 31600 | 150 | 221
22 | CCN(Cc1ncc(Cl)n1C)c1ccc2sncc2c1 | 468 | – | –
23 | CC(C)(Nc1ccc2sncc2c1)c1ncc(Cl)s1 | > 31600 | 173 | 250
24 | Cn1ccnc1CNc1ccc(Cl)cc1OCCC(F)(F)F | 2510 | – | –
25 | Cc1csc(CNc2ccc3sncc3c2)n1 | > 31600 | – | –
26 | N#Cc1ccc(CNc2ccc3sncc3c2)s1 | > 31600 | – | –
27 | Cc1nc(CNc2ccc3sncc3c2)sc1C | > 31600 | – | –
28 | CN(Cc1ncc(Cl)s1)c1ccc2sncc2c1 | 447 | – | –
29 | Clc1cnc(CNc2ccc3sncc3n2)s1 | 1170 | 172 | 421
30 | c1ccc2sc(CNc3ccc4sncc4c3)nc2c1 | > 31600 | – | –
31 | Clc1cnc(COc2ccc3sncc3c2)s1 | 832 | 157 | 763
32 | Cn1c(Cl)cnc1CNc1ccc2scnc2c1 | 13500 | – | –
33 | CC(C)N(Cc1ncc(Cl)n1C)c1ccc2sncc2c1 | 5130 | – | –
